For data set [1] the following is noted: cited from earlier work.
A further data set deals with Hela cells. Nature of the data set: MTT cytotoxicity assay. The following applies: Homo sapiens, 24 h, read-out: IC50 (50% cell killing). The class given is cell-based. In outline:
(§1)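 Cells were kept in folate-free RPMI 1640 with 10% FBS at 37°C and 5% CO2, then seeded at 5000/well and left to attach for 24 h. Test compound was given free (DMSO), in SMEDDS or in FSMEDDS, ±1 mM free folate, at 1, 5, 10, 20 and 40 μM for 24 h at 37°C. After three PBS washes, MTT was added for 4 h, formazan dissolved in DMSO, and OD read at 570 nm. Triplicates; IC50 from concentration–viability curves.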

Data set [2] is described as follows: Solubility of curcumin in various vehicles. Format: physicochemical. In outline:
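Excess test compound was shaken in 1 mL vehicle in a water bath at room temperature for 48 h. It was then centrifuged at 12,000 rpm for 10 min and passed through a 0.45 μm filter, and the supernatant was diluted in methanol. Quantified by HPLC: C18 column (5 μm, 4.6 × 250 mm) at room temperature, methanol:water (3.6% glacial acetic acid) 73:27 v/v, 1.0 mL/min, detection at 428 nm.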

The subject of another data set is HT-29 cells. As to the kind of experiment: MTT cytotoxicity assay. Format: cell-based. The settings on record: Homo sapiens, HT-29, 24 h, read-out: IC50 (50% cell killing). In outline:
as §1
Background: Tetrazolium assays rely on reduction of a dye to a coloured formazan, in cell work by metabolically active cells.

Each structure is given as a SMILES string. ≈ marks a conversion by molar mass, not a printed value.

What is called IC50 is the midpoint of a concentration-inhibition curve. As usually defined, the solubility is how much of the substance goes into solution per volume.

As to `COc1cc(/C=C/C(=O)CC(=O)/C=C/c2ccc(O)c(OC)c2)ccc1O` [curcumin], the “Solubility of curcumin in the aqueous medium” value in data set [1] is “about 11 ng/g”. Moreover, the IC50 is 30.4 ± 1.71 µM in the data set with Hela cells and 25.6 ± 2.23 µM in the data set with HT-29 cells. Further, the solubility at 48 h in data set [2] (Capryol 90 (oil), oil or lipid, thermodynamic from solid) was 9430 ± 800 µg/mL (≈ 25.6 mM); in data set [2] (Cremophor EL (surfactant), organic solvent or mixture, thermodynamic from solid), 65800 ± 4800 µg/mL (≈ 179 mM); in data set [2] (Emulsifier OP (surfactant), organic solvent or mixture, thermodynamic from solid), 5160 ± 1030 µg/mL (≈ 14 mM); in data set [2] (Labrafil M1944CS (oil)) it was 3170 ± 130 µg/mL (≈ 8.61 mM); in data set [2] (Labrasol (surfactant), organic solvent or mixture, thermodynamic from solid) it was 99300 ± 1730 µg/mL (≈ 270 mM); in data set [2] (PEG 400 (cosurfactant), organic solvent or mixture, thermodynamic from solid) it was 159800 ± 480 µg/mL (≈ 434 mM). Moreover, the solubility at 48 h in data set [2] (Tween 80 (surfactant), organic solvent or mixture, thermodynamic from solid) amounted to 4860 ± 1150 µg/mL (≈ 13.2 mM); in data set [2] (castor oil (oil), oil or lipid, thermodynamic from solid), 1560 ± 470 µg/mL (≈ 4.23 mM); in data set [2] (ethanol (cosurfactant), organic solvent or mixture, thermodynamic from solid), 5980 ± 630 µg/mL (≈ 16.2 mM); in data set [2] (ethyl oleate (oil), oil or lipid, thermodynamic from solid), 1040 ± 20 µg/mL (≈ 2.82 mM); in data set [2] (isopropyl myristate (oil), oil or lipid, thermodynamic from solid), 510 ± 50 µg/mL (≈ 1.38 mM).

These data come from article PMC3263408 (International Journal of Nanomedicine, 2012).
